Test results published in ChEMBL document CHEMBL5385966, “Synthesis and biological evaluation of new naphthalimide-thiourea derivatives as potent antimicrobial agents active against multidrug-resistant Staphylococcus aureus and Mycobacterium tuberculosis” (RSC Med Chem, 2024).
≈ marks a conversion by molar mass, not a printed value. Calls of active or inactive are those of the source. The rule behind the calls is not given here.

Legend:
Staphylococcus aureus [1] = assay: Antibacterial activity against methicillin/ceftriaxone/meropenem/gentamycin/vancomycin/teicoplanin-resistant Staphylococcus aureus VRS1 clinical isolate assessed as bacterial growth inhibition incubated for 16 to 18 hrs by CLSI based antibiotic susceptibility testing method; format: functional; settings: time 16-18 hrs
Procedure, shortened: (§1)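 Broth microdilution in cation-adjusted Mueller-Hinton broth. Compounds were tested at […], with levofloxacin as reference and medium-only controls. Plates were incubated at 37 °C for 16-18 h. MIC was the lowest concentration with no visible growth; three independent determinations, each in duplicate.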

Staphylococcus aureus [2] = assay: Antibacterial activity against methicillin/ceftriaxone/meropenem/vancomycin/teicoplanin-resistant Staphylococcus aureus VRS4 clinical isolate assessed as bacterial growth inhibition incubated for 16 to 18 hrs by CLSI based antibiotic susceptibility testing method; format: functional; settings: time 16-18 hrs; procedure, shortened: as §1
Staphylococcus aureus [3] = assay: Antibacterial activity against methicillin/ceftriaxone/meropenem/vancomycin/teicoplanin-resistant Staphylococcus aureus VRS12 clinical isolate assessed as bacterial growth inhibition incubated for 16 to 18 hrs by CLSI based antibiotic susceptibility testing method; format: functional; settings: time 16-18 hrs; procedure, shortened: as §1
Mycobacteroides chelonae = assay: Antimycobacterial activity against Mycobacteroides chelonae ATCC 35752 assessed as bacterial growth inhibition incubated for 72 hrs by resazurin dye based broth microdilution method; format: functional, organism-based
Procedure, shortened: (§2)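 Broth microdilution in Middlebrook 7H9 with 10% ADC-Tween-80 (0.2% glycerol, 0.05% Tween-80), inoculum ~10⁶ cfu/mL. Compounds came from 10 mg/mL DMSO stocks and were tested as two-fold serial dilutions at 37 °C, 7 days for M. tuberculosis H37Rv and 72 h for NTM. Growth was read visually with PrestoBlue resazurin dye; MIC was the lowest concentration preventing growth. Triplicate determinations, each in duplicate.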

Escherichia coli = assay: Antibacterial activity against Escherichia coli ATCC 25922 assessed as bacterial growth inhibition incubated for 16 to 18 hrs by CLSI based antibiotic susceptibility testing method; format: functional, organism-based; settings: time 16-18 hrs; procedure, shortened: as §1
[4] = test system: Mycolicibacterium fortuitum; assay: Antimycobacterial activity against Mycobacterium fortuitum ATCC 6841 assessed as bacterial growth inhibition incubated for 72 hrs by resazurin dye based broth microdilution method; format: functional, organism-based; procedure, shortened: as §2
Acinetobacter baumannii = assay: Antibacterial activity against Acinetobacter baumannii BAA 1605 assessed as bacterial growth inhibition incubated for 16 to 18 hrs by CLSI based antibiotic susceptibility testing method; format: functional, organism-based; settings: time 16-18 hrs; procedure, shortened: as §1
[5] = test system: Mycobacterium tuberculosis; assay: Antimycobacterial activity against Mycobacterium tuberculosis H37Rv ATCC 27294 assessed as bacterial growth inhibition incubated for 7 days by resazurin dye based broth microdilution method; format: functional; settings: H37Rv ATCC 27294, 168 h, time 7 day; procedure, shortened: as §2
Staphylococcus aureus [6] = assay: Antibacterial activity against Staphylococcus aureus ATCC 29213 assessed as bacterial growth inhibition incubated for 16 to 18 hrs by CLSI based antibiotic susceptibility testing method; format: functional; settings: time 16-18 hrs; procedure, shortened: as §1
Klebsiella pneumoniae = assay: Antibacterial activity against Klebsiella pneumoniae BAA 1705 assessed as bacterial growth inhibition incubated for 16 to 18 hrs by CLSI based antibiotic susceptibility testing method; format: functional, organism-based; settings: time 16-18 hrs; procedure, shortened: as §1
[7] = test system: Mycobacteroides abscessus; assay: Antimycobacterial activity against Mycobacterium abscessus ATCC 19977 assessed as bacterial growth inhibition incubated for 72 hrs by resazurin dye based broth microdilution method; format: functional, organism-based; procedure, shortened: as §2
Pseudomonas aeruginosa = assay: Antibacterial activity against Pseudomonas aeruginosa ATCC 27853 assessed as bacterial growth inhibition incubated for 16 to 18 hrs by CLSI based antibiotic susceptibility testing method; format: functional, organism-based; settings: time 16-18 hrs; procedure, shortened: as §1

SMILES: CN[C@H](CC(C)C)C(=O)N[C@H]1C(=O)N[C@@H](CC(N)=O)C(=O)N[C@H]2C(=O)N[C@H]3C(=O)N[C@H](C(=O)N[C@H](C(=O)O)c4cc(O)cc(O)c4-c4cc3ccc4O)[C@H](O)c3ccc(c(Cl)c3)Oc3cc2cc(c3O[C@@H]2O[C@H](CO)[C@@H](O)[C@H](O)[C@H]2O[C@H]2C[C@](C)(N)[C@H](O)[C@H](C)O2)Oc2ccc(cc2Cl)[C@H]1O [VANCOMYCIN]
- MIC (Staphylococcus aureus [1]): > 64 µg/mL
- MIC (Staphylococcus aureus [2]): > 64 µg/mL
- MIC (Staphylococcus aureus [3]): > 64 µg/mL

SMILES: COc1ccc(NC(=S)N2CCN(C(=O)CN3C(=O)c4cccc5cccc(c45)C3=O)CC2)cc1
- growth inhibition (GI) (Mycobacteroides chelonae): inactive
- growth inhibition (GI) (Escherichia coli): inactive
- growth inhibition (GI) [4]: inactive
- growth inhibition (GI) (Acinetobacter baumannii): inactive
- MIC [5]: 64 µg/mL (≈ 131 µM)
- MIC (Staphylococcus aureus [6]): > 64 µg/mL
- growth inhibition (GI) (Klebsiella pneumoniae): inactive
- growth inhibition (GI) [7]: inactive
- growth inhibition (GI) (Pseudomonas aeruginosa): inactive

SMILES: O=C(Nc1ccc(Cl)cc1)N1CCN(CCN2C(=O)c3cccc4cccc(c34)C2=O)CC1
- growth inhibition (GI) (Mycobacteroides chelonae): inactive
- growth inhibition (GI) (Escherichia coli): inactive
- growth inhibition (GI) [4]: inactive
- growth inhibition (GI) (Acinetobacter baumannii): inactive
- MIC [5]: 8 µg/mL (≈ 17.3 µM)
- MIC (Staphylococcus aureus [6]): > 64 µg/mL
- growth inhibition (GI) (Klebsiella pneumoniae): inactive
- growth inhibition (GI) [7]: inactive
- growth inhibition (GI) (Pseudomonas aeruginosa): inactive

SMILES: COc1ccc(NC(=S)N2CCN(C(=O)CCN3C(=O)c4cccc5cccc(c45)C3=O)CC2)cc1
- growth inhibition (GI) (Mycobacteroides chelonae): inactive
- growth inhibition (GI) (Escherichia coli): inactive
- growth inhibition (GI) [4]: inactive
- growth inhibition (GI) (Acinetobacter baumannii): inactive
- MIC [5]: 8 µg/mL (≈ 15.9 µM)
- MIC (Staphylococcus aureus [6]): > 64 µg/mL
- growth inhibition (GI) (Klebsiella pneumoniae): inactive
- growth inhibition (GI) [7]: inactive
- growth inhibition (GI) (Pseudomonas aeruginosa): inactive

SMILES: CCCCCCCNC(=S)N1CCN(CCN2C(=O)c3cccc4cccc(c34)C2=O)CC1
- growth inhibition (GI) (Mycobacteroides chelonae): inactive
- growth inhibition (GI) (Escherichia coli): inactive
- growth inhibition (GI) [4]: inactive
- growth inhibition (GI) (Acinetobacter baumannii): inactive
- MIC [5]: 64 µg/mL (≈ 137 µM)
- MIC (Staphylococcus aureus [6]): > 64 µg/mL
- growth inhibition (GI) (Klebsiella pneumoniae): inactive
- growth inhibition (GI) [7]: inactive
- growth inhibition (GI) (Pseudomonas aeruginosa): inactive

SMILES: O=C1c2cccc3cccc(c23)C(=O)N1CCN1CCN(C(=S)Nc2cccnc2)CC1
- growth inhibition (GI) (Mycobacteroides chelonae): inactive
- growth inhibition (GI) (Escherichia coli): inactive
- growth inhibition (GI) [4]: inactive
- growth inhibition (GI) (Acinetobacter baumannii): inactive
- MIC [5]: > 64 µg/mL
- MIC (Staphylococcus aureus [6]): > 64 µg/mL
- growth inhibition (GI) (Klebsiella pneumoniae): inactive
- growth inhibition (GI) [7]: inactive
- growth inhibition (GI) (Pseudomonas aeruginosa): inactive
